The source made the active and inactive calls. The calls are words filed in the database; no cut-off is given here.
system: Mus musculus; assay: Compound was tested for inhibition of locomotor activity and ataxia in mice after intraperitoneal administration; type: functional; conditions: ip
Summary of the method: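 Unfasted male Swiss–Webster mice (20–30 g), nine per dose in groups of three, given compound ip in 0.2% methocel 1 h before testing. Ataxia assessed by 60-s inverted screen test, then photocell actophotometer locomotion recorded over 60 min as percent inhibition versus vehicle. At least three doses.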

Q: For `CN1CCN(C2=Nc3cc(Cl)ccc3Nc3ccccc32)CC1` [CLOZAPINE], which ED50 is on record?
A: 5.65 mg/kg

system: not listed separately; assay: Compound was tested for inhibition of sidman avoid in squirrel monkeys after peroral administration; conditions: Saimiri, po

Q: Which ED50 does the source give for `CN1CCN(C2=Nc3cc(Cl)ccc3Nc3ccccc32)CC1` [CLOZAPINE] here?
A: 4.1 mg/kg

target: T1, Beta-2 adrenergic receptor (Rattus norvegicus, UniProt P10608); assay: (§1) Binding affinity against beta-2 adrenergic receptor in rat brain using [3H]DHA; type: tissue-based; conditions: not given
Summary of the method: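 β2 sites in rat cerebellum membranes (male Long-Evans, 150–250 g) with [3H]dihydroalprenolol at 0.5 nM final. (-)-Alprenolol at 1 μM final defined the reference. IC50 from four or five concentrations by nonlinear curve fit.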

T1 sequence (P10608 whole entry): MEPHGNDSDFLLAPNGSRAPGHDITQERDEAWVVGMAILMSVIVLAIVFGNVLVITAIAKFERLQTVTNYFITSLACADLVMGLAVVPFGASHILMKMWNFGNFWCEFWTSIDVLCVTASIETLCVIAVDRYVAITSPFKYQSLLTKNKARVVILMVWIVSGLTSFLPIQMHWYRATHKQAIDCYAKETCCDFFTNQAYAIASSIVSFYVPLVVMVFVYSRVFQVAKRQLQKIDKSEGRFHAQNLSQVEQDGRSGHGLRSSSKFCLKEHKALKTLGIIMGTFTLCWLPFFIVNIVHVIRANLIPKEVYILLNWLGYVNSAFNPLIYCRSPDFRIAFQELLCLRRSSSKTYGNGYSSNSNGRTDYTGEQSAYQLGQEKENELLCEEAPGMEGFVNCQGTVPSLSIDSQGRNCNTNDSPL

Q: With `O=C(CCCN1CCC(O)(c2ccc(Cl)cc2)CC1)c1ccc(F)cc1` [HALOPERIDOL] as the compound, how does the IC50 read?
A: > 10 µM

species on record: Mus musculus; assay: Ability to inhibit locomotor activity using ataxia test.; type: functional; conditions: read-out: MED
Summary of the method: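 Male Swiss–Webster mice (20–30 g, unfasted), nine per dose in groups of three, dosed ip in 0.2% methocel (dose as parent compound) 1 h before testing. Ataxia was scored first on an inverted screen over 60 s as % of mice falling. […] ED50 from at least three doses.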

Q: For `Cc1nn(C)c(NC(=O)CNCCCN2CCCC(C)C2)c1C(=O)c1ccccc1F` (configuration not stated), which minimal effective dose is on record?
A: 100 mg/kg

Q: Which minimal effective dose does the source give for `Cc1nn(C)c(NC(=O)CN2CCCCC2)c1C(=O)c1ccccc1F` here?
A: 30 mg/kg

Q: With `Cc1nn(C)c(N(C)C(=O)C(F)(F)F)c1C(=O)c1ccccc1F` as the compound, how does the minimal effective dose read?
A: > 100 mg/kg

Q: Which minimal effective dose does the source give for `CNc1c(C(=O)c2ccccc2F)c(C)nn1C` here?
A: 30 mg/kg

Q: With `CC(=O)Nc1c(C(=O)c2ccccc2F)c(C)nn1C` as the compound, how does the minimal effective dose read?
A: 30 mg/kg

Q: With `Cc1nn(C)c(NC(=O)CN2CCC(c3ccccc3)CC2)c1C(=O)c1ccccc1F` as the compound, how does the minimal effective dose read?
A: 30 mg/kg

Q: With `Cc1nn(C)c(NC(=O)CN2CCCC2)c1C(=O)c1ccccc1F` as the compound, how does the minimal effective dose read?
A: 30 mg/kg

Q: Which minimal effective dose does the source give for `CCCNc1c(C(=O)c2ccccc2F)c(C)nn1C` here?
A: < 10 mg/kg

Q: For `Cc1nn(C)c(NC(=O)CNCCCN2CCC(C)CC2)c1C(=O)c1ccccc1F`, which minimal effective dose is on record?
A: 100 mg/kg

Q: For `Cc1nn(C)c(NC(=O)CN(C)CCCN2CCCCC2C)c1C(=O)c1ccccc1F` (configuration not stated), which minimal effective dose is on record?
A: 30 mg/kg

Q: Which minimal effective dose does the source give for `Cc1nn(C)c(NC(=O)CNCCN(C(C)C)C(C)C)c1C(=O)c1ccccc1F` here?
A: 100 mg/kg

Q: For `Cc1nn(C)c(NC(=O)C(C)N2CCCC2)c1C(=O)c1ccccc1F` (configuration not stated), which minimal effective dose is on record?
A: 100 mg/kg

species on record: Rattus norvegicus; assay: Compound was tested for its potential to produce clonic seizures in rats; + indicates compound is causing seizures; type: functional, organism-based; conditions: not given
Summary of the method: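 Any sign of seizure marked the compound as seizure-causing; the outcome was not quantified.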

Q: With `Cc1nn(C)c(N(C)C(=O)C(F)(F)F)c1C(=O)c1ccccc1F` as the compound, how does the Clonic seizures read?
A: causing seizures

Q: With `CNc1c(C(=O)c2ccccc2F)c(C)nn1C` as the compound, how does the Clonic seizures read?
A: causing seizures

Q: For `CC(=O)Nc1c(C(=O)c2ccccc2F)c(C)nn1C`, which Clonic seizures is on record?
A: causing seizures

Q: For `CCCNc1c(C(=O)c2ccccc2F)c(C)nn1C`, which Clonic seizures is on record?
A: causing seizures

target: T1, Beta-2 adrenergic receptor; assay: as §1; type: tissue-based; conditions: not given
Summary of the method: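 β2 binding on rat cerebellum membranes (male Long–Evans rats, 150–250 g) with [3H]dihydroalprenolol, 0.5 nM final. Nonspecific binding defined with (-)-alprenolol, 1 μM final. IC50 from four or five concentrations by nonlinear curve fit.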

Q: With `CN1CCN(C2=Nc3cc(Cl)ccc3Nc3ccccc32)CC1` [CLOZAPINE] as the compound, how does the IC50 read?
A: > 10 µM

system: Mus musculus; assay: Compound was tested for inhibition of apomorphine-induced climbing in mice after intraperitoneal administration; type: functional; conditions: ip
Summary of the method: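 Male Swiss–Webster mice (25–35 g), ten per dose, acclimated 30 min in cylindrical cages, dosed ip, then given apomorphine 3 mg/kg sc 1 h later. Climbing scored in 30-s tests every 5 min for 30 min, starting 15 min after apomorphine. At least three doses; ED50 by nonlinear regression.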

Q: With `CN1CCN(C2=Nc3cc(Cl)ccc3Nc3ccccc32)CC1` [CLOZAPINE] as the compound, how does the ED50 read?
A: 10 mg/kg

system: Rattus norvegicus; assay: Suppression of conditional avoidance after peroral administration; type: functional; conditions: po
Summary of the method: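 Fasted male Wistar rats (150–250 g) were trained to jump to a platform at a buzzer to avoid grid shock (1.1 mA/s). After oral dosing they were tested every 20 min for 6 h over 19 trials, 10 rats per dose, each rat used once. Peak effect was the mean of the four consecutive trials with the largest effect, computed from response latency. ED50 read graphically from at least three doses.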

Q: Which ED50 does the source give for `Cc1nn(C)c(NC(=O)CNCCCN2CCCC(C)C2)c1C(=O)c1ccccc1F` (configuration not stated) here?
A: 100 mg/kg

Q: With `Cc1nn(C)c(NC(=O)CN2CCCCC2)c1C(=O)c1ccccc1F` as the compound, how does the ED50 read?
A: > 100 mg/kg

Q: Which ED50 does the source give for `Cc1nn(C)c(NC(=O)CN2CCC(c3ccccc3)CC2)c1C(=O)c1ccccc1F` here?
A: 100 mg/kg

Q: For `Cc1nn(C)c(NC(=O)CN2CCCC2)c1C(=O)c1ccccc1F`, which ED50 is on record?
A: 48 mg/kg

Q: For `Cc1nn(C)c(NC(=O)CN(C)CCCN2CCCCC2C)c1C(=O)c1ccccc1F` (configuration not stated), which ED50 is on record?
A: 21 mg/kg

Q: Which ED50 does the source give for `Cc1nn(C)c(NC(=O)CNCCN(C(C)C)C(C)C)c1C(=O)c1ccccc1F` here?
A: 71 mg/kg

Q: Which ED50 does the source give for `Cc1nn(C)c(NC(=O)C(C)N2CCCC2)c1C(=O)c1ccccc1F` (configuration not stated) here?
A: > 100 mg/kg

system: Rattus norvegicus; assay: Compound was tested for serum prolactin assay method in rats at 1 mg/kg dose after peroral administration; type: functional; conditions: route oral
Summary of the method: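 Seven-week-old male Sprague–Dawley rats, five per group, were dosed orally and killed by decapitation 1 h later. Serum prolactin from trunk blood was measured by radioimmunoassay with [125I]-PRL and expressed as % of control (mean ± SEM).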

Q: With `O=C(CCCN1CCC(O)(c2ccc(Cl)cc2)CC1)c1ccc(F)cc1` [HALOPERIDOL] as the compound, how does the Control read?
A: 224%

system: not listed separately; assay: Extrapyramidal side effect test in cebus monkey; type: functional; conditions: read-out: MED
Summary of the method: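 Groups of three to six were then dosed by gavage and observed hourly for 6–8 h for dystonia or dyskinesia. Any unequivocal sign counted as a positive response. Minimal effective dose was determined in at least three animals.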

Q: For `CN1CCN(C2=Nc3cc(Cl)ccc3Nc3ccccc32)CC1` [CLOZAPINE], which minimal effective dose is on record?
A: > 30 mg/kg

system: Canis familiaris; assay: Compound was tested for inhibition of emesis test in dogs administered perorally; antiemetic; type: functional, organism-based; conditions: Canis lupus familiaris

Q: For `CN1CCN(C2=Nc3cc(Cl)ccc3Nc3ccccc32)CC1` [CLOZAPINE], which MED is on record?
A: Active

target: Beta-1 adrenergic receptor (Rattus norvegicus, UniProt P18090); assay: Binding affinity against beta-1 adrenergic receptor in rat brain using [3H]DHA; type: tissue-based; conditions: not given
Summary of the method: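 β1 binding was run on rat cerebral cortex membranes from male Long–Evans rats (150–250 g) with [3H]dihydroalprenolol at 0.5 nM final. Nonspecific binding was defined with (−)-alprenolol at 1 μM final. IC50 from four or five concentrations by nonlinear curve fit.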

Beta-1 adrenergic receptor, sequence (P18090 whole entry): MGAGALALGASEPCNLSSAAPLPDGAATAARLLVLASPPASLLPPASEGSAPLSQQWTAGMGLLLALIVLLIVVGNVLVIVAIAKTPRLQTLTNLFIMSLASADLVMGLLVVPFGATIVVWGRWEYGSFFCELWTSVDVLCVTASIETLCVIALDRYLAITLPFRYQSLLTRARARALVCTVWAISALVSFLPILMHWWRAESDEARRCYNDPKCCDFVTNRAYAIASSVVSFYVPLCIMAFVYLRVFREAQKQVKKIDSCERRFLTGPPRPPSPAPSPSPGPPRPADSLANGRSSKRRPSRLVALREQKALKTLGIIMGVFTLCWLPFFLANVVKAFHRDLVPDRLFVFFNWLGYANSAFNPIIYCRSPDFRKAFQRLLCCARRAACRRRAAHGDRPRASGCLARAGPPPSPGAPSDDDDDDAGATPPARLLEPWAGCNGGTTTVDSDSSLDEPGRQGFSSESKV

Q: For `O=C(CCCN1CCC(O)(c2ccc(Cl)cc2)CC1)c1ccc(F)cc1` [HALOPERIDOL], which IC50 is on record?
A: > 10 µM

system: Rattus norvegicus; assay: Compound was tested for inhibition of conditional avoid in rats after peroral administration; type: functional; conditions: po
Summary of the method: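 Fasted male Wistar rats (150–250 g) trained to jump to a platform at a buzzer to avoid grid shock (1.1 mA/s). After oral dosing, tested every 20 min for 6 h over 19 trials, 10 rats per dose. Peak effect from four consecutive trials using response latency. ED50 read graphically from at least three doses.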

Q: Which ED50 does the source give for `CN1CCN(C2=Nc3cc(Cl)ccc3Nc3ccccc32)CC1` [CLOZAPINE] here?
A: 22 mg/kg

system: Rattus norvegicus; assay: Compound was tested for its affect on the accumulation of the dopamine metabolite homovanillic acid (HAV) in the rat striatum at 1 mg/kg dose after peroral administration; type: functional; conditions: route oral
Summary of the method: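 Male Long–Evans rats were dosed orally and decapitated 2 h later. Striatal HVA was isolated on Sephadex G-10 and measured spectrofluorometrically, expressed as % control ± SEM.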

Q: For `O=C(CCCN1CCC(O)(c2ccc(Cl)cc2)CC1)c1ccc(F)cc1` [HALOPERIDOL], which Control is on record?
A: 348.9%

target: Dopamine receptor; assay: Binding affinity for dopamine receptor in rat striatal membrane using [3H]haloperidol as radioligand; type: cell membranes, Striatum; conditions: not given
Summary of the method: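 Nonspecific binding defined with (+)-butaclamol at 0.1 μM final. IC50 fitted by nonlinear curve fit from four or five concentrations in triplicate.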

Q: Which IC50 does the source give for `Cc1nn(C)c(NC(=O)CNCCCN2CCCC(C)C2)c1C(=O)c1ccccc1F` (configuration not stated) here?
A: > 10 µM

Q: Which IC50 does the source give for `Cc1nn(C)c(NC(=O)CN2CCCCC2)c1C(=O)c1ccccc1F` here?
A: > 10 µM

Q: With `Cc1nn(C)c(NC(=O)CN2CCC(c3ccccc3)CC2)c1C(=O)c1ccccc1F` as the compound, how does the IC50 read?
A: > 10 µM

Q: For `Cc1nn(C)c(NC(=O)CN2CCCC2)c1C(=O)c1ccccc1F`, which IC50 is on record?
A: > 10 µM

Q: With `Cc1nn(C)c(NC(=O)CNCCCN2CCC(C)CC2)c1C(=O)c1ccccc1F` as the compound, how does the IC50 read?
A: > 10 µM

Q: For `Cc1nn(C)c(NC(=O)CN(C)CCCN2CCCCC2C)c1C(=O)c1ccccc1F` (configuration not stated), which IC50 is on record?
A: > 10 µM

Q: Which IC50 does the source give for `Cc1nn(C)c(NC(=O)CNCCN(C(C)C)C(C)C)c1C(=O)c1ccccc1F` here?
A: > 10 µM

Q: Which IC50 does the source give for `Cc1nn(C)c(NC(=O)C(C)N2CCCC2)c1C(=O)c1ccccc1F` (configuration not stated) here?
A: > 10 µM
